One assay concerns the target T1, Glutathione peroxidase 1 (Homo sapiens, UniProt P07203).
T1 sequence (P07203 whole entry): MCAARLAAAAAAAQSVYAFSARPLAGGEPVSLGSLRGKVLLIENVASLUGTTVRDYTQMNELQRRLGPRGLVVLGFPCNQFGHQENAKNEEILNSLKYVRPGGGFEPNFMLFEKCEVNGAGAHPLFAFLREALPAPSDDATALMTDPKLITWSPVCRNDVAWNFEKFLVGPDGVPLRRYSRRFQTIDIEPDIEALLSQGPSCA
Description: Inhibition of GPx1 using gultathione as substrate by glutathione reductase-coupled assay. In outline: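 GPx activity read as NADPH consumption at 340 nm. GPx oxidizes GSH to GSSG with H2O2 as co-substrate, and glutathione reductase reduces GSSG back to GSH. Earlier method, adapted to 96-well format. 0.1% Triton X-100 in all incubations to prevent compound precipitation. Docking used bovine erythrocyte GPx1.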

Assay [1] concerns the target T2, Glutathione peroxidase 1 (Homo sapiens) (UniProt P07203).
T2 sequence (whole entry): T1 sequence (P07203 whole entry)
The settings on record: 250 uM.

Assay [2] deals with T2, Glutathione peroxidase 1 (Homo sapiens). The settings on record: 50 uM.
Assay [3] addresses T3, Glutathione reductase, mitochondrial (Homo sapiens) (UniProt P00390).
T3 sequence (whole entry): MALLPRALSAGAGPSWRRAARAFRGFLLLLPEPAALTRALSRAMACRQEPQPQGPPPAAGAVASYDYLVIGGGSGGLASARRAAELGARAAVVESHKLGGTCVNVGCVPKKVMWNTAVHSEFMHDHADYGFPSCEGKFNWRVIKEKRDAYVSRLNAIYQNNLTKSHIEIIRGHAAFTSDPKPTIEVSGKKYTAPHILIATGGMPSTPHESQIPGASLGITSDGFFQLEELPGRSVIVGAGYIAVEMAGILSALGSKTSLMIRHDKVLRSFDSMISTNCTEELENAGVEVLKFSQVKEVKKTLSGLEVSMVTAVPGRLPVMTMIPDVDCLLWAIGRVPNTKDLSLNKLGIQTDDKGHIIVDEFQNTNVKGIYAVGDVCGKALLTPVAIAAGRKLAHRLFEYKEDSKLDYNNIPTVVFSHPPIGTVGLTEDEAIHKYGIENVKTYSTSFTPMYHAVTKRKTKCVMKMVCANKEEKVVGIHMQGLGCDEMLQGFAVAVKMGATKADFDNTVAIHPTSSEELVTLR
Description: Inhibition of glutathione reductase up to 200 uM. In outline:
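Specific glutathione reductase assay (earlier method), compound tested at up to 200 µM.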

Assay [4] is described as follows: Cytotoxicity against human bortezomib-resistant DOGUM cells after 72 hrs by MTT assay. The format is functional, cell-based. The procedure, abridged: (§1)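 Cells from two patients with chemotherapy-resistant non-Hodgkin B-cell lymphoma. Resistant sublines were made by exposure to methotrexate, etoposide, cisplatin or bortezomib in culture over 2–3 months. Microtiter MTT assay, giving the IC50 as mean ± SD of 3 or more independent experiments. Drugs were tested alone and with co-incubation with 25 µM inhibitor.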
(In general: Formazan colour is commonly taken as a measure of viable cells.)

Assay [5] is described as follows: Cytotoxicity against human bortezomib-resistant GUMBUS cells after 72 hrs by MTT assay. The format is functional, cell-based. The procedure, abridged: as §1
A short description of assay [6]: Cytotoxicity against human DOGUM cells after 72 hrs by MTT assay. In kind it is functional, cell-based. In outline:
as §1

Assay [7] is described as follows: Resistance ratio of IC50 for human bortezomib-resistant DOGUM cells to IC50 for human DOGUM cells. In kind it is functional.
Assay [8] can be described thus: Cytotoxicity against human GUMBUS cells after 72 hrs by MTT assay. The format is functional, cell-based. The procedure, abridged:
as §1

Assay [9] in a line: Resistance ratio of IC50 for human bortezomib-resistant GUMBUS cells to IC50 for human GUMBUS cells. The format is functional.
Assay [10] can be described thus: Cytotoxicity against human etoposide-resistant GUMBUS cells after 72 hrs by MTT assay. In kind it is functional, cell-based. In outline:
as §1

A short description of assay [11]: Resistance ratio of IC50 for human etoposide-resistant DOGUM cells to IC50 for human DOGUM cells. In kind it is functional.
A short description of assay [12]: Cytotoxicity against human etoposide-resistant DOGUM cells after 72 hrs by MTT assay. In kind it is functional, cell-based. The procedure, abridged: as §1
Assay [13] can be described thus: Resistance ratio of IC50 for human etoposide-resistant GUMBUS cells to IC50 for human GUMBUS cells. In kind it is functional.
A short description of assay [14]: Cytotoxicity against human methotrexate-resistant DOGUM cells after 72 hrs by MTT assay. In kind it is functional, cell-based. The procedure, abridged: as §1
The nature of assay [15]: Cytotoxicity against human methotrexate-resistant GUMBUS cells after 72 hrs by MTT assay. The format is functional, cell-based. In outline: as §1

As usually defined, the pIC50 is the negative decadic logarithm of the IC50, by convention in mol/L. Higher therefore signals a low IC50. For orientation: inhibition means the share of the control response that was lost under treatment.

pIC50: −log10 of the molar value. The source made the active and inactive calls. No cut-off for these calls is given here.

Turning to `Cc1nccn1CC(=O)N/N=C/c1ccc(O)cc1`, the negative-log IC50 (pIC50) at Glutathione peroxidase 1 is 3.77. The inhibition result in assay [1] and in [3] was “inactive” in each case. This compound returned an inhibition in [2] of 15%.

For `CC(C)C[C@H](NC(=O)[C@H](Cc1ccccc1)NC(=O)c1cnccn1)B(O)O` [BORTEZOMIB], the pIC50 was 8.15 in assay [4], 7.46 in assay [5], 8.70 in [6] and 8.22 in [8]. Also, the “Ratio IC50” value in assay [7] is on record as 4; in [9] it was 6.

With `COc1cc([C@@H]2c3cc4c(cc3[C@@H](O[C@@H]3O[C@@H]5CO[C@@H](C)O[C@H]5[C@H](O)[C@H]3O)[C@H]3COC(=O)[C@H]23)OCO4)cc(OC)c1O` [ETOPOSIDE], the negative-log IC50 (pIC50) in [10] was 6.24; in assay [12] it was 6.55; in [6], 7.12; in assay [8], 7.38. In addition, the “Ratio IC50” value in assay [11] is 4; in assay [13], 13.

On to `CN(Cc1cnc2nc(N)nc(N)c2n1)c1ccc(C(=O)N[C@@H](CCC(=O)O)C(=O)O)cc1` [METHOTREXATE], for which the pIC50 was 6.47 in assay [14], 7.08 in assay [6], 7.62 in assay [8] and 6.27 in [15].

Source of the values: ChEMBL document CHEMBL2163230, “Identification of a glutathione peroxidase inhibitor that reverses resistance to anticancer drugs in human B-cell lymphoma cell lines” (Bioorg Med Chem Lett, 2012).
